Laboratory results reported in ChEMBL document CHEMBL1143117, “Synthesis and SAR of 2-aryloxy-4-alkoxy-pyridines as potent orally active corticotropin-releasing factor 1 receptor antagonists” (J Med Chem, 2008).
Values after ≈ are worked out from the molar mass of the structure shown. Blank lines part the entries; values can stand above or below the compound they belong to.

Experiments:
[1] = test system: Rattus norvegicus; experiment: Ex vivo displacement of [125]oCRF from CRF1 receptor in rat cortex at 3.2 mg/kg, sc; format: functional; settings: route subcutaneous
Summary of the method: (§1)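 Rats received 3.2 mg/kg p.o. or s.c. per line, and cortex and pituitary binding of ¹²⁵I-oCRF was measured 1 h later by one of two methods. Homogenate method: 25 mg wet tissue/mL in PIPES pH 7.0 buffer, 40 pM ligand, 2 h at room temperature, centrifuged, filtered, scintillation counted. Autoradiographic method: male Sprague-Dawley rats (N = 4), 16 µm sections, 60 pM ligand, 1 h at room temperature. Nonspecific binding was set with 1 µM rat/human CRF. Percent inhibition is mean ± SD.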

[2] = test system: Rattus norvegicus; experiment: Ex vivo displacement of [125]oCRF from CRF1 receptor in rat pituitary at 3.2 mg/kg, sc; format: functional; settings: route subcutaneous; summary of the method: as §1
[3] = molecular target: T1, Corticotropin-releasing factor receptor 1 (Rattus norvegicus, UniProt P35353); experiment: Displacement of [125]oCRF from rat cortex CRF1 receptor
T1 sequence (P35353 whole entry): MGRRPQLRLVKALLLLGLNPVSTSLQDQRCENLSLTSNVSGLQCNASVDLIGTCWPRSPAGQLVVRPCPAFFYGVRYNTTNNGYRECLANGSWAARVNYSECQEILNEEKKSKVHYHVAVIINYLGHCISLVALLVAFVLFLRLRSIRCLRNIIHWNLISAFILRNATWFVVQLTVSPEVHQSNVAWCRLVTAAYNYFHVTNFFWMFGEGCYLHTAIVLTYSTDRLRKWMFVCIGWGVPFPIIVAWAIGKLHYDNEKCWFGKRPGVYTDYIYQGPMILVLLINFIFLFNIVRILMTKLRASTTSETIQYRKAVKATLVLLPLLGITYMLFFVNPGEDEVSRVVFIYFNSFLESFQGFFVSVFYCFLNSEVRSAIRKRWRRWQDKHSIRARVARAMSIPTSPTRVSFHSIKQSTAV
Summary of the method: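 Rat cortex binding used ¹²⁵I-ovine-CRF as radioligand. pIC50 ± SEM and IC50 are geometric means of at least three experimental runs.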

[4] = test system: Rattus norvegicus; experiment: Ex vivo displacement of [125]oCRF from CRF1 receptor in rat cortex at 3.2 mg/kg, po; format: functional; summary of the method: as §1
[5] = molecular target: T2, Corticotropin-releasing factor receptor 1 (Homo sapiens, UniProt P34998); experiment: Antagonist activity at human CRF1 receptor endogenously expressed in human IMR32 cells; format: functional, cell-based, IMR-32
T2 sequence (P34998 whole entry): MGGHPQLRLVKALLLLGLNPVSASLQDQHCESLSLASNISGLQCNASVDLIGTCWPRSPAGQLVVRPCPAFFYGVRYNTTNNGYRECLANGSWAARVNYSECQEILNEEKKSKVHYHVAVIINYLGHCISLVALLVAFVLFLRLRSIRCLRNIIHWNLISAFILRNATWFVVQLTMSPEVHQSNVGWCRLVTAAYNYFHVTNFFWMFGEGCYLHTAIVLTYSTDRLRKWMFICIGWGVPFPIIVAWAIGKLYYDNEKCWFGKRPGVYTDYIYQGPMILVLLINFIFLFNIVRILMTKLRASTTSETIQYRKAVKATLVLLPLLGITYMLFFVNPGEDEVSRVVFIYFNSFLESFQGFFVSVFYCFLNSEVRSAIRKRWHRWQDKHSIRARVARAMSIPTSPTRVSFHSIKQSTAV

[6] = Dissociation constant, pKa of the compound; format: physicochemical
Summary of the method: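 UV spectrophotometric pKa determination, with the value extrapolated to 0% organic solvent.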

[7] = test system: Rattus norvegicus; experiment: Ex vivo displacement of [125]oCRF from CRF1 receptor in rat pituitary at 3.2 mg/kg, po; format: functional; summary of the method: as §1
[8] = Solubility at pH 2; format: physicochemical; settings: buffer
[9] = molecular target: Corticotropin-releasing factor receptor 1 (Rattus norvegicus) (UniProt P35353); experiment: Inhibition of CRF1 receptor
[10] = molecular target: T1, Corticotropin-releasing factor receptor 1; experiment: Antagonist activity at rat cortex CRF1 receptor assessed as inhibition of CRF-stimulated adenylate cyclase activity; format: functional, tissue-based
[11] = test system: Rattus norvegicus; experiment: Attenuation of HPA axis activation in po dosed rat assessed as blockade of oCRF-induced elevation of plasma ACTH; format: functional
Summary of the method: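 Rats were dosed orally, then challenged with exogenous oCRF at 4 µg/kg i.v., and plasma ACTH was measured. The MED was judged against CRF alone by one-way ANOVA with Dunnett's post hoc test (N = 12). ID50 (p.o.) was calculated with a confidence interval.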

[12] = Solubility at pH 7; format: physicochemical; settings: buffer
[13] = Solubility of the compound; format: physicochemical
Summary of the method: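 Kinetic water solubility was measured in an in-house high-throughput assay.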

Compound: CCC(CC)Oc1cc(C)nc(Oc2c(C)cc(C)cc2C)c1C
inhibition in vivo at 3.2 mg/kg [4]: 75%
Ki [5]: 0.0085 µM
pKa [6]: 3.5
inhibition in vivo at 3.2 mg/kg [7]: 72%
solubility [8]: 3 µg/mL (≈ 9.16 µM)
IC50 [9]: 0.0068 µM
Ki [10]: 0.0076 µM
IC50 [3]: 0.0068 µM
ED50 ([11]; read-out: ID50 (the source's name)): 35 mg/kg
minimal effective dose ([11]; read-out: MED): 10 mg/kg
solubility [12]: 0.2 µg/mL (≈ 0.611 µM)
solubility [13]: < 1 µg/mL

Compound: CCC(CC)Oc1cc(C)nc(Oc2c(C)cc(C)cc2C)c1
IC50 [3]: 0.15 µM

Compound: CCC(CC)Oc1cc(C)nc(Oc2c(C)cc(C)cc2C)c1C(=O)O
IC50 [3]: > 10 µM

Compound: CCC(CC)Oc1cc(C)nc(Oc2c(C)cc(C)cc2C)c1Br
IC50 [3]: 0.0098 µM

Compound: CCc1c(OC(CC)CC)cc(C)nc1Oc1c(C)cc(C)cc1C
inhibition in vivo at 3.2 mg/kg [1]: 57%
inhibition in vivo at 3.2 mg/kg [2]: 66%
IC50 [3]: 0.0091 µM

Compound: CCC(CC)Oc1cc(C)nc(Oc2c(C)cc(C)cc2C)c1N(C)C
IC50 [3]: 0.025 µM

Compound: CCC(CC)Oc1c(C)c(C)nc(Oc2c(C)cc(C)cc2C)c1C
IC50 [3]: 0.18 µM

Compound: CCC(CC)Oc1cc(C)nc(Oc2c(C)cc(Br)cc2C)c1C
inhibition in vivo at 3.2 mg/kg [4]: 47%
inhibition in vivo at 3.2 mg/kg [7]: 84%
IC50 [3]: 0.0026 µM

Compound: CCC(CC)Oc1cc(C)nc(Oc2c(C)cc(Cl)cc2C)c1C
inhibition in vivo at 3.2 mg/kg [4]: 66%
inhibition in vivo at 3.2 mg/kg [7]: 76%
IC50 [3]: 0.0055 µM

Compound: CCc1cc(C)c(Oc2nc(C)cc(OC(CC)CC)c2C)c(C)c1
inhibition in vivo at 3.2 mg/kg [1]: 55%
inhibition in vivo at 3.2 mg/kg [2]: 56%
IC50 [3]: 0.011 µM

Compound: CCC(CC)Oc1cc(C)nc(Oc2c(C)cc(C)nc2C)c1C
inhibition in vivo at 3.2 mg/kg [1]: 70%
pKa [6]: 4.97
inhibition in vivo at 3.2 mg/kg [2]: 6%
IC50 [3]: 0.01 µM
solubility [13]: 10 µg/mL (≈ 30.4 µM)

Compound: CCc1c(C)nc(Oc2c(C)cc(C)cc2C)c(C)c1OC(CC)CC
IC50 [3]: > 10 µM

Compound: CCC(CC)Oc1nc(C)cc(Oc2c(C)cc(C)cc2C)c1C
IC50 [9]: 3.4 µM

Compound: CCC(CC)Oc1cc(C)nc(Oc2c(C)cc(C(N)=O)cc2C)c1C
inhibition in vivo at 3.2 mg/kg [4]: 33%
inhibition in vivo at 3.2 mg/kg [7]: 15%
IC50 [3]: 0.018 µM

Compound: CCC(CC)Oc1cc(C)nc(Oc2c(C)cc(I)cc2C)c1C
inhibition in vivo at 3.2 mg/kg [1]: 27%
inhibition in vivo at 3.2 mg/kg [2]: 72%
IC50 [3]: 0.012 µM

Compound: CCC(CC)Oc1cc(C)nc(Oc2c(C)cc(F)cc2C)c1C
IC50 [3]: 0.032 µM

Compound: CCC(CC)Oc1cc(C)nc(Oc2c(C)cc(C)cc2C)c1C(=O)OC
IC50 [3]: 0.47 µM

Compound: CCC(COC)Oc1cc(C)nc(Oc2c(C)cc(C)cc2C)c1C (stereo unspecified)
inhibition in vivo at 3.2 mg/kg [1]: 75%
inhibition in vivo at 3.2 mg/kg [2]: 49%
IC50 [3]: 0.011 µM

Compound: CCC(CC)Oc1cc(C)nc(Oc2c(C)cc(COC)cc2C)c1C
inhibition in vivo at 3.2 mg/kg [4]: 57%
inhibition in vivo at 3.2 mg/kg [7]: 12%
IC50 [3]: 0.0032 µM

Compound: C/C=C(\CC)Oc1cc(C)nc(Oc2c(C)cc(C)cc2C)c1C (mixture of isomers)
inhibition in vivo at 3.2 mg/kg [1]: 75%
inhibition in vivo at 3.2 mg/kg [2]: 55%
IC50 [3]: 0.016 µM

Now from value to compound, other results behind:

IC50 [3]: 0.028 µM
Compound: CCC(C)Oc1cc(C)nc(Oc2c(C)cc(C)cc2C)c1C (stereo unspecified)
inhibition in vivo at 3.2 mg/kg [1]: 74%
inhibition in vivo at 3.2 mg/kg [2]: 42%

IC50 [3]: 0.04 µM
Compound: CCC(CC)Oc1cc(C)nc(Oc2c(C)cc(C=O)cc2C)c1C

IC50 [3]: 0.002 µM
Compound: CCC(CC)Oc1cc(C)nc(Oc2c(C)cc(OC)cc2C)c1C
inhibition in vivo at 3.2 mg/kg [4]: 75%
inhibition in vivo at 3.2 mg/kg [7]: 55%

IC50 [3]: 0.012 µM
Compound: CCC(CC)Oc1cc(C)nc(Oc2c(C)cc(C)cc2C)c1N
inhibition in vivo at 3.2 mg/kg [1]: 78%
inhibition in vivo at 3.2 mg/kg [2]: 51%

IC50 [3]: 0.04 µM
Compound: CCC(CC)Oc1cc(C)nc(Oc2c(C)cc(C(C)(C)O)cc2C)c1C

IC50 [3]: 1.4 µM
Compound: CCC(CC)Oc1cc(C)nc(Oc2c(C)cc(O)cc2C)c1C

IC50 [3]: 0.1 µM
Compound: Cc1cc(C)c(Oc2nc(C)cc(OC3CCOC3)c2C)c(C)c1 (stereo unspecified)

IC50 [3]: 0.11 µM
Compound: CCC(CC)Oc1cc(C)nc(Oc2c(C)cccc2C)c1C

IC50 [3]: 0.086 µM
Compound: CCc1cc(OC(CC)CC)c(C)c(Oc2c(C)cc(C)cc2C)n1

IC50 [3]: 0.02 µM
Compound: CCOc1cc(C)c(Oc2nc(C)cc(OC(CC)CC)c2C)c(C)c1
inhibition in vivo at 3.2 mg/kg [4]: 43%
inhibition in vivo at 3.2 mg/kg [7]: 33%

IC50 [3]: 0.061 µM
Compound: CCC(CC)Oc1cc(C)nc(Oc2c(C)cc(CO)cc2C)c1C
inhibition in vivo at 3.2 mg/kg [4]: 42%
inhibition in vivo at 3.2 mg/kg [7]: -20%

IC50 [3]: 0.11 µM
Compound: CCC(CC)Oc1cc(C)nc(Oc2c(C)cc(OC(C)C)cc2C)c1C

IC50 [3]: 0.015 µM
Compound: CCC(CC)Oc1cc(C)nc(Oc2c(C)cc(C)cc2C)c1[N+](=O)[O-]
inhibition in vivo at 3.2 mg/kg [1]: 59%
inhibition in vivo at 3.2 mg/kg [2]: 35%

IC50 [3]: 0.0098 µM
Compound: CCCc1cc(C)c(Oc2nc(C)cc(OC(CC)CC)c2C)c(C)c1
inhibition in vivo at 3.2 mg/kg [1]: 42%
inhibition in vivo at 3.2 mg/kg [2]: 34%
